IC50, EC50 and Selectivity data for 14 compounds are collected here from ChEMBL document CHEMBL1129238, “Structure--activity relationships of 1-(2-Deoxy-2-fluoro-beta-L-arabinofuranosyl)pyrimidine nucleosides as anti-hepatitis B virus agents” (J Med Chem, 1996).

The species entered for experiment [1] is Homo sapiens. Kind of experiment: The growth inhibition activity for the compound was evaluated in 2.2.15 cells. The format is functional, cell-based. Particulars: HepG2 2.2.15. The gist of the method:
(§1)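 Cytotoxicity (growth inhibition, IC50) measured in 2.2.15 cells and in CEM cells, with compounds tested at concentrations up to 200 μM.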

The species entered for experiment [2] is Homo sapiens. Kind of experiment: Anti hepatitis-B virus activity was evaluated in 2.2.15 cells. The format is functional, cell-based. To be noted: HepG2 2.2.15. The method, boiled down: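 HBV-producing 2.2.15 cells; EC50 reported; compounds examined at concentrations up to 10 μM.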
For another experiment, the system named is CCRF-CEM. Kind of experiment: The growth inhibition activity for the compound was evaluated in CEM cells. The experiment is classed as functional, cell-based. Particulars: Homo sapiens. The method, boiled down:
as §1

Experiment [3] is filed under the species Homo sapiens. Kind of experiment: Selectivity index was determined from the ratio of IC50 to the EC50 values evaluated in 2.2.15 cells. The experiment is classed as functional, HepG2 2.2.15. The gist of the method:
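Selectivity computed as the ratio of the growth-inhibition IC50 to the anti-HBV EC50, both from 2.2.15 cells. Compounds were tested up to 200 μM for toxicity and up to 10 μM for antiviral activity.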

A value given as a limit tells only on which side of the number the result lay.

In general, IC50 refers to the point on the concentration scale where inhibition reaches its midpoint. Low readings indicate greater potency in that assay, high ones weaker potency in that assay. A word on the EC50: it is the concentration giving half of the maximal effect. Higher therefore signals a need for much substance. `O=c1[nH]c(=O)n([C@@H]2O[C@H](CO)[C@@H](O)[C@@H]2F)cc1C(F)(F)F` returned an IC50 in the experiment filed under Homo sapiens [1] of over 200 µM. Also, the concentration giving a half-maximal response (EC50) in the experiment filed under Homo sapiens [2] is over 10 µM.

In the experiment listed under Homo sapiens [1], `O=c1[nH]c(=O)n([C@@H]2O[C@H](CO)[C@@H](O)[C@H]2F)cc1I` yielded a half-inhibitory concentration (IC50) of over 200 µM. In the experiment listed under Homo sapiens [2], this compound gave an EC50 of over 10 µM.

The compound `CCc1cn([C@H]2O[C@@H](CO)[C@H](O)[C@@H]2F)c(=O)[nH]c1=O` displayed a 50% inhibitory concentration (IC50) in the experiment filed under Homo sapiens [1] of over 200 µM. Also, the EC50 in the experiment filed under Homo sapiens [2] was over 10 µM.

As to `O=c1[nH]c(=O)n([C@H]2O[C@@H](CO)[C@H](O)[C@@H]2F)cc1/C=C/Br`, the IC50 in the experiment filed under Homo sapiens [1] is over 200 µM; in the experiment with CCRF-CEM it was over 100 µM. The compound further had an EC50 in the experiment listed under Homo sapiens [2] of over 10 µM.

With `Nc1nc(=O)n([C@H]2O[C@@H](CO)[C@H](O)[C@H]2F)cc1F`, in the experiment filed under Homo sapiens [1], the IC50 was over 200 µM. Also, the EC50 in the experiment listed under Homo sapiens [2] is over 10 µM.

In the experiment listed under Homo sapiens [1], `C#Cc1cn([C@H]2O[C@@H](CO)[C@H](O)[C@H]2F)c(=O)[nH]c1=O` had a half-inhibitory concentration (IC50) of over 200 µM. The compound further came in with an EC50 in the experiment listed under Homo sapiens [2] of over 10 µM.

On to `Nc1nc(=O)n([C@H]2O[C@@H](CO)[C@H](O)[C@H]2F)cc1Cl`, for which the 50% inhibitory concentration (IC50) in the experiment filed under Homo sapiens [1] was over 200 µM. Also, the EC50 in the experiment listed under Homo sapiens [2] is over 10 µM.

`O=c1[nH]c(=O)n([C@H]2O[C@@H](CO)[C@H](O)[C@H]2F)cc1F` yielded a half-inhibitory concentration (IC50) in the experiment filed under Homo sapiens [1] of over 200 µM. Further, the EC50 in the experiment filed under Homo sapiens [2] is over 10 µM.

Consider `O=c1[nH]c(=O)n([C@H]2O[C@@H](CO)[C@H](O)[C@H]2F)cc1Cl`, for which the concentration for half-maximal inhibition (IC50) in the experiment filed under Homo sapiens [1] was over 200 µM. In the experiment listed under Homo sapiens [2], the concentration giving a half-maximal response (EC50) was over 10 µM.

`O=c1[nH]c(=O)n([C@H]2O[C@@H](CO)[C@H](O)[C@H]2F)cc1Br` showed a concentration for half-maximal inhibition (IC50) in the experiment listed under Homo sapiens [1] of over 200 µM. The compound further returned an EC50 in the experiment filed under Homo sapiens [2] of over 10 µM.

`Nc1nc(=O)n([C@H]2O[C@@H](CO)[C@H](O)[C@H]2F)cc1Br`: in the experiment filed under Homo sapiens [1], the half-inhibitory concentration (IC50) is over 200 µM. In the experiment listed under Homo sapiens [2], this compound registered an EC50 of over 10 µM.

Take `Nc1ccn([C@@H]2O[C@H](CO)[C@@H](O)[C@@H]2F)c(=O)n1`: the IC50 is over 200 µM in the experiment filed under Homo sapiens [1] and over 100 µM in the experiment on CCRF-CEM. Besides, in the experiment filed under Homo sapiens [2], the half-maximal effective concentration (EC50) was determined as 1.4 µM. Moreover, in the experiment filed under Homo sapiens [3], the Selectivity is over 140.

Turning to `Cc1cn([C@@H]2O[C@H](CO)[C@@H](O)[C@@H]2F)c(=O)[nH]c1=O` [5-METHYL-2'-FLUOROARAURACIL], the half-maximal inhibitory concentration (IC50) in the experiment listed under Homo sapiens [1] and in the experiment with CCRF-CEM was over 200 µM each time. For the same compound, in the experiment listed under Homo sapiens [2], the half-maximal effective concentration (EC50) was 0.1 µM. Also, the Selectivity in the experiment filed under Homo sapiens [3] is over 2000.

In the experiment listed under Homo sapiens [1], `Nc1nc(=O)n([C@@H]2O[C@H](CO)[C@@H](O)[C@@H]2F)cc1I` [FIACITABINE] had an IC50 of over 200 µM. The response in the experiment filed under Homo sapiens [2] was half-maximal at 5 µM (EC50). Further, the Selectivity in the experiment filed under Homo sapiens [3] was over 40.
